Measured values reported in ChEMBL document CHEMBL4138180, “neo-Clerodane Diterpenoids from Salvia polystachya Stimulate the Expression of Extracellular Matrix Components in Human Dermal Fibroblasts” (2017).
The source made the active and inactive calls. The rule behind the calls is not given here.

Tests used:
[1] = tested on: NHDF; assay: Upregulation of COL1A1 mRNA expression in HDF at 29.2 uM after 48 hrs by RT-PCR analysis relative to control; type: functional, Homo sapiens
Summary of the method: (§1)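 Normal human dermal fibroblasts from plastic-surgery biopsies, collagenase-disaggregated, grown in L15 Leibovitz with 10% FBS and penicillin/streptomycin at 37 °C. At 70% confluence refed with medium containing 0.26−0.29, 2.56−2.93 or 25.6−29.3 μM compound for 48 h. Total RNA, oligo-dT RT-PCR, 30 cycles, agarose gel band densitometry normalized to GAPDH. Fold versus basal-medium control, mean ± SD, one-way ANOVA.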

[2] = tested on: NHDF; assay: Upregulation of elastin mRNA expression in HDF at 0.29 to 29.2 uM after 48 hrs by RT-PCR analysis; type: functional, cell-based; details: Homo sapiens; summary of the method: as §1
[3] = tested on: NHDF; assay: Inhibition of elastin mRNA expression in HDF at 0.29 to 29.2 uM after 48 hrs by RT-PCR analysis; type: functional, cell-based; details: Homo sapiens; summary of the method: as §1
[4] = tested on: NHDF; assay: Upregulation of COL1A1 mRNA expression in HDF at 0.28 uM after 48 hrs by RT-PCR analysis relative to control; type: functional, Homo sapiens; summary of the method: as §1
[5] = tested on: NHDF; assay: Upregulation of […] mRNA expression in HDF at 0.28 to 27.9 uM after 48 hrs by RT-PCR analysis relative to control; type: functional, Homo sapiens; summary of the method: as §1
[6] = tested on: NHDF; assay: Upregulation of COL5A1 mRNA expression in HDF at 0.28 uM after 48 hrs by RT-PCR analysis relative to control; type: functional, Homo sapiens; summary of the method: as §1
[7] = tested on: NHDF; assay: Upregulation of elastin mRNA expression in HDF at 0.28 to 27.9 uM after 48 hrs by RT-PCR analysis relative to control; type: functional, Homo sapiens; summary of the method: as §1
[8] = tested on: NHDF; assay: Inhibition of elastin mRNA expression in HDF at 0.28 to 27.9 uM after 48 hrs by RT-PCR analysis; type: functional, cell-based; details: Homo sapiens; summary of the method: as §1
[9] = tested on: Escherichia coli; assay: Antibacterial activity against Escherichia coli at 0.5 to 8 ug after 18 hrs by agar disc diffusion method; type: functional, organism-based
Summary of the method: (§2)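 Bacteria suspended in saline at 10^8 CFU mL−1; 0.1 mL spread on nutrient agar (pH 6.8). Filter-paper disks carrying 8, 4, 2, 1 and 0.5 μg of compound (in DMSO) placed on the plates. Incubated aerobically at 37 °C for 18 h. Inhibition zone measured by caliper. Ampicillin and DMSO disks served as controls.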

[10] = tested on: Bacillus sp.; assay: Antibacterial activity against Bacillus sp. at 0.5 to 8 ug after 18 hrs by agar disc diffusion method; type: functional, organism-based; summary of the method: as §2
[11] = tested on: Candida albicans; assay: Antifungal activity against Candida albicans ATCC 10235 at 0.5 to 8 ug after 24 hrs by agar disc diffusion method; type: functional, organism-based
Summary of the method: (§3)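 Qualitative disk diffusion on potato dextrose agar. Fungal inoculum at a final 10^5 CFU mL−1. Disks carried 8, 4, 2, 1 and 0.5 μg of compound in DMSO. Incubated aerobically at 37 °C for 24 h. Growth-inhibition zone measured by caliper. Amphotericin B and DMSO disks served as controls.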

[12] = tested on: Nakaseomyces glabratus; assay: Antifungal activity against Candida glabrata CBS 138 at 0.5 to 8 ug after 24 hrs by agar disc diffusion method; type: functional, organism-based; summary of the method: as §3
[13] = tested on: NHDF; assay: Upregulation of COL1A1 mRNA expression in HDF at 0.29 to 29.3 uM after 48 hrs by RT-PCR analysis; type: functional, cell-based; details: Homo sapiens
Summary of the method: (§4)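 Primary dermal fibroblasts from surgical biopsies, collagenase-dissociated and grown in L15 with 10% FBS at 37 °C. Total RNA (1 μg) was reverse-transcribed with oligo dT. PCR ran 30 cycles and products were run on 1.5% agarose. Bands were quantified and normalized to GAPDH, giving fold over the basal-medium control as mean ± SD, with one-way ANOVA.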

[14] = tested on: NHDF; assay: Upregulation of […] mRNA expression in HDF at 0.29 uM after 48 hrs by RT-PCR analysis relative to control; type: functional, Homo sapiens; summary of the method: as §4
[15] = tested on: NHDF; assay: Upregulation of […] mRNA expression in HDF at 2.93 uM after 48 hrs by RT-PCR analysis relative to control; type: functional, Homo sapiens; summary of the method: as §4
[16] = tested on: NHDF; assay: Upregulation of COL5A1 mRNA expression in HDF at 2.93 uM after 48 hrs by RT-PCR analysis relative to control; type: functional, Homo sapiens; summary of the method: as §4
[17] = tested on: NHDF; assay: Upregulation of elastin mRNA expression in HDF at 0.29 to 29.3 uM after 48 hrs by RT-PCR analysis relative to control; type: functional, Homo sapiens; summary of the method: as §4
[18] = tested on: NHDF; assay: Inhibition of elastin mRNA expression in HDF at 0.29 to 29.3 uM after 48 hrs by RT-PCR analysis; type: functional, cell-based; details: Homo sapiens; summary of the method: as §4
[19] = tested on: NHDF; assay: Upregulation of COL1A1 mRNA expression in HDF at 100 uM after 48 hrs by RT-PCR analysis; type: functional, cell-based; details: Homo sapiens
Summary of the method: (§5)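 Positive control: ascorbic acid at 100 μM in basal medium (L15 Leibovitz, 10% FBS, antibiotics) added to normal human dermal fibroblasts at 70% confluence, 48 h, 37 °C. Total RNA reverse-transcribed with oligo dT, PCR 30 cycles, bands on 1.5% agarose quantified and normalized to GAPDH mRNA. Mean ± SD versus basal-medium control, one-way ANOVA.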

[20] = tested on: NHDF; assay: Upregulation of elastin mRNA expression in HDF at 100 uM after 48 hrs by RT-PCR analysis; type: functional, cell-based; details: Homo sapiens; summary of the method: as §5

## C[C@@H]1[C@H]2C[C@@]34COC(=O)[C@H]3CC=C[C@H]4[C@@]13C[C@H](c1ccoc1)O[C@H]3O2
[1]
  fold change (FC): 1.6
[2]
  Activity: Active
[3]
  inhibition: inactive

## C[C@@H]1[C@H]2C[C@@]34COC(=O)[C@H]3C[C@H]3O[C@H]3[C@H]4[C@@]13C[C@H](c1ccoc1)O[C@H]3O2
[4]
  fold change (FC): 1.6
[5]
  fold change (FC): 2.1 - 2.5
[6]
  fold change (FC): 2.2
[7]
  fold change (FC): 2.7 - 3.2
[8]
  inhibition: inactive
[9]
  Activity: inactive
[10]
  Activity: inactive
[11]
  Activity: inactive
[12]
  Activity: inactive

## C[C@]12C[C@H](c3ccoc3)OC(=O)[C@H]1CC[C@@]13COC(=O)C1=CC=C[C@H]32
[13]
  Activity: inactive
[14]
  fold change (FC): 2.5
[15]
  fold change (FC): 3.4
[16]
  fold change (FC): 2.5
[17]
  fold change (FC): 2.1 - 3.4
[18]
  inhibition: inactive
[9]
  Activity: inactive
[10]
  Activity: inactive
[11]
  Activity: inactive
[12]
  Activity: inactive

## O=C1O[C@H]([C@@H](O)CO)C(O)=C1O
[19]
  Activity: Active
[20]
  Activity: Active
